CHOP UPR activ – apoptotic UPR (CHOP) activation. CHO-CHOP luciferase reporter, luminescence; percent of tunicamycin response over DMSO baseline. AID 449763. 330,000 tested, 0.34% active. activation, % at 10 µM;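 active = at 10 µM dose, activation of 40% or more, normalized to positive control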
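Test system: CHO-CHOP cells, stable luciferase reporter of PERK-eIF2a-CHOP signalling | Quantity: 500 CHO-CHOP cells per well | Buffer or medium: F12 plus 10% serum | Compound dosing: 10 µM single point, 0.5% DMSO | Schedule: 6 h compound treatment, 37 °C | Signal: Luciferase luminescence | Control set: Tunicamycin high control, DMSO low control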
UPR XBP1 act – activators of adaptive arm of unfolded protein response (XBP1); 330,000 tested, 0.33% active; activation, % at 20 µM; CHO-XBP1 luciferase reporter, IRE1-XBP1 UPR activation, luminescence; percent of tunicamycin response, DMSO as zero;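 active = versus positive control, 20 µM dose yields 30% or more activation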
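Material: CHO cell line with stable XBP1 luciferase reporter; schedule: 16-18 h cell attachment at 37 °C, then 6 h compound exposure; signal: glow luminescence from Steady-Glo reagent; medium: serum-containing F12 medium, 10% FBS; benchmarks: tunicamycin 10 µg/mL and vehicle-only wells; read-out: percent activation relative to tunicamycin reference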
UBC13 polyUb – inhibitors of human UBC13 polyubiquitin chain formation; inhibition, % at 20 µM; P61088; TR-FRET; 330,000 tested, 0.47% active; AID 485273; in the data active = inhibition above about 45%, passing the limit was not always enough; inconclusive = no clear call, values can overlap the other calls
Target sequence (P61088 whole entry, looked up): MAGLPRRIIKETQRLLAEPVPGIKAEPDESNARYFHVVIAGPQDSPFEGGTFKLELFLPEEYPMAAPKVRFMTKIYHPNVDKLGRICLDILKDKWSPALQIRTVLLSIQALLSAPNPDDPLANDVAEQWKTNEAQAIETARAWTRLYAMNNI
Mdm2 MdmX PPI – inhibitors of human Mdm2/MdmX interaction; O15151+Q00987; SaOS-2 split-luciferase Mdm2/MdmX complementation, luminescence; inhibition, % at 8 µM; 330,000 tested, 3% active; AID 485346;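 active = inhibition of at least 50% at 8 µM in the primary screen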
Apaf-1 inh – inhibitors of human Apaf-1 apoptosome. 330,000 tested, 0.71% active. reconstituted apoptosome caspase-3 activity, DEVD-Rh110 fluorescence. inhibition, % at 20 µM. O14727; active = inhibition of at least 40% at 20 µM
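Material: reconstituted apoptosome with Apaf-1, cytochrome c, caspase-9, procaspase-3, dATP; medium: pH 7.5 Hepes buffer with CHAPS, BSA, DTT; also added: cytochrome c and DEVD-Rh110 substrate; timing: 30 min plus 50 min, RT; signal: Rh110 fluorescence intensity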
CHOP UPR conf – confirmation of apoptotic unfolded protein response (CHOP) activators | shares compounds with CHOP UPR activ | CHO-CHOP cells, CHOP-luciferase reporter luminescence; percent of tunicamycin response, DMSO as zero | activation, % at 10 µM | 1,000 tested, 64% active | AID 463112; in the data active = activation above about 33%
UPR XBP1 confirm – confirmation of adaptive unfolded protein response (XBP1) activators; shares compounds with UPR XBP1 act; CHO-XBP1 IRE1-XBP1 luciferase reporter, luminescence; activation, % at 20 µM; 1,000 tested, 63% active;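 active = reporter signal at least 30% of the positive control's activation in two or more of four replicate wells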
Mdm2-MdmX conf – human Mdm2/MdmX binding inhibition, confirmed | luminescent assay | AID 489028 | shares compounds with Mdm2 MdmX PPI | 10,000 tested, 55% active | inhibition, % at 8 µM; in the data active = inhibition above about 40%
FLuc counter – full-length luciferase inhibition in Mdm2/MdmX counter-screen; shares compounds with Mdm2 MdmX PPI; SaOS-2 full-length luciferase counterscreen, luminescence; inhibition, % at 8 µM; 6,200 tested, 77% active; AID 504607;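 active = mean inhibition at 8 µM reaching about 37%, which flags the compound as non-specific, limit read from the data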;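 also: p53-null SaOS-2 cells with luciferase driven by a doxycycline-inducible promoter; compound on cells about two nights before reading with doxycycline added after day one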
Hits are given with their value; - = inactive; ? = inconclusive; . = no result shown. The list is not random: actives were taken first. Their share in the collection is about 4.1%.

SMILES	CHOP UPR activ	UPR XBP1 act	UBC13 polyUb	Mdm2 MdmX PPI	Apaf-1 inh	CHOP UPR conf	Mdm2-MdmX conf	others
Cc1ccc(NC(=O)c2cnccn2)c(Br)c1	-	-	-	-	-	.	.
COc1ccc(-c2nn(-c3ccccc3)cc2C(=O)OCC(=O)c2ccc(C)c([N+](=O)[O-])c2)cc1	-	-	-	-	-	.	.
COc1ccc(Oc2nc(OC)cc(OC)n2)cc1	-	-	-	-	-	.	.
CCOC(=O)Cn1c2ccccc2n2nc(CCC(=O)O)c(=O)nc12	-	-	-	-	-	.	.
Cc1cc(C)c2c(c1)/C(=c1/sc3n(c1=O)CN(c1ccccc1)CN=3)C(=O)N2	102.0	189.7	-	56.9	-	83.0	-	UPR XBP1 confirm=168.5
COc1ccccc1-c1cc(C(F)(F)F)nc(S(=O)(=O)CCCC(=O)NCc2ccc(F)cc2)n1	124.4	-	-	98.5	-	271.4	90.0	FLuc counter=50.8
Cn1c(C(=O)NCc2cccs2)cc2c(=O)n(C)c3ccccc3c21	-	-	-	-	-	.	.
COc1cc(OC)cc(OC(=O)C2CCN(C(=O)c3ccc(Cl)cc3)CC2)c1	-	-	-	-	-	.	.
O=C1NCCCC2c3c(cc(Br)c(O)c3Br)OC12N1CCOCC1 (stereo unspecified)	-	-	-	-	-	.	.
Cc1cc2ccccn2c1C(=O)c1cccc([N+](=O)[O-])c1	-	-	-	-	-	.	.
COc1ccccc1-c1cc(C(F)(F)F)nc(N2CCCC2)n1	-	-	-	-	-	.	.
NC(=O)COC(=O)c1ccccc1Oc1ccccc1	-	-	-	-	-	.	.
Cc1ccc2cccc(NS(=O)(=O)c3ccccc3)c2n1	446	-	-	84	-	94	95	FLuc counter=-
Cc1ccc(Oc2c(C(N)=O)cc([N+](=O)[O-])cc2[N+](=O)[O-])cc1	64.0	-	-	94.5	-	-	95.1	FLuc counter=52.0
O=C(Nc1nccs1)c1cccc(N2C(=O)c3cccc4c([N+](=O)[O-])ccc(c34)C2=O)c1	85.2	-	-	86.7	-	121.9	-
COCCC(=O)N1CCC(Oc2ccc(C(=O)N3C[C@H]4CC[C@H]3C4)cc2)CC1	-	-	-	-	-	.	.
CCOC(=O)c1[nH]c2ccc(Cl)cc2c1NC(=O)/C=C/c1ccc2c(c1)OCO2	53.6	168.2	-	55.9	-	-	45.0	UPR XBP1 confirm=138.2;FLuc counter=93.7
COc1cc(C(=O)Nc2nc(-c3ccc(Cl)cc3)c(C)s2)ccc1OCC(=O)Nc1ccc(F)cc1	126.7	99.3	-	77.9	-	70.5	65.8	UPR XBP1 confirm=109.4;FLuc counter=70.7
Cc1cc(-c2nnc3n2N=C(c2ccccc2)CS3)n[nH]1	-	-	-	-	-	.	.
CC1CCCN(S(=O)(=O)c2ccc(C(=O)NC(C)c3ccccc3)cc2)C1 (stereo unspecified)	-	-	-	-	-	.	.
CC1=NN(c2cccc(C(=O)O)c2)C(=O)/C1=C\C=C/c1ccccc1	94.9	-	-	64.6	-	129.6	-
Cc1ccc(S(=O)(=O)Nc2cccc3cccnc23)c([N+](=O)[O-])c1	404	-	-	100	-	743	75	FLuc counter=54
O=C(Nc1ccc(Cl)cn1)c1ccccc1[N+](=O)[O-]	-	-	-	-	-	.	.
COc1cccc(C(=O)NC(Cc2ccccc2)c2ccc3c(c2)OCCCO3)c1 (stereo unspecified)	-	-	-	-	-	.	.
COc1ccccc1-c1cc(C(F)(F)F)nc(S(C)(=O)=O)n1	135.5	-	-	97.1	-	266.5	79.2	FLuc counter=53.2
SMILES	CHOP UPR activ	UPR XBP1 act	UBC13 polyUb	Mdm2 MdmX PPI	Apaf-1 inh	CHOP UPR conf	Mdm2-MdmX conf	others
COCCCNC(=O)c1ccc(-n2nc(C(F)(F)F)cc2-c2cccs2)cc1	-	-	-	-	-	.	.
CCN(C(=O)CSc1nc2cc(S(=O)(=O)N(CC)CC)ccc2n1CC)C1CCS(=O)(=O)C1 (stereo unspecified)	-	-	-	-	-	.	.
CN(Cc1ccccc1)C(=O)CSc1cc(=O)n(C)c2ccccc12	-	-	-	-	-	.	.
O=C(NC1CC2CCCC(C1)N2C(=O)Nc1ccc(Cl)c(C(F)(F)F)c1)C1CC1 (stereo unspecified)	-	-	-	-	-	.	.
Cc1cccc(COc2ccc(/C=N/NC(=O)c3nnn(-c4nonc4N)c3CN3CCCCC3)cc2)c1	-	-	-	-	-	.	.
O=C(Nc1ccc(N2CCCCC2)cc1)c1ccc([N+](=O)[O-])o1	-	-	-	-	-	.	.
CCCCC(=O)NC(c1ccccc1Cl)c1c(O)ccc2ccccc12 (stereo unspecified)	-	-	-	-	-	.	.
Cc1ccc(C)c(C(=O)Cn2ncc(Cl)c(Cl)c2=O)c1	86.9	-	-	96.6	-	67.3	84.2	FLuc counter=-
Cn1cc(CC(=O)NCCN2CCOCC2)c2ccccc21	-	-	-	-	-	.	.
CC1=C(/C=C/C(C)=C/C=C/C(C)=C/C(=O)Nc2ccc(O)cc2)C(C)(C)CCC1	93	54	-	87	-	131	-	UPR XBP1 confirm=55
CC(C)NC(=O)COc1ccc(S(=O)(=O)N(C)Cc2ccccc2)cc1	-	-	-	-	-	.	.
Cn1c(/C=C/c2ccc([N+](=O)[O-])o2)nc2ccccc2c1=O	127	-	-	91	-	75	70	FLuc counter=53
CCOC(=O)c1c(NC(=O)c2cc(-c3ccc(O)cc3)on2)sc(C(C)=O)c1C	78.1	84.1	-	69.8	-	-	-	UPR XBP1 confirm=43.2
CC(=O)c1ccc(S(=O)(=O)N(C)CC(=O)NCc2ccco2)cc1	-	-	-	-	-	.	.
O=C(/C(=C/c1ccc(Cl)cc1)c1nc2ccccc2[nH]1)c1ccccc1	211.3	-	-	100.3	-	157.8	99.2	FLuc counter=50.6
COc1cc(/C=C/C(=O)c2ccc3c(c2)OCCO3)cc(Br)c1OCC(=O)N(C)C	135	-	-	95	-	272	79	FLuc counter=56
Oc1ccc(CN2CCN(c3ccccc3)CC2)c2cccnc12	67	-	-	78	-	50	65	FLuc counter=67
Oc1ccc(CN2CCC(Cc3ccccc3)CC2)c2cccnc12	385	39	-	73	-	254	69	UPR XBP1 confirm=31;FLuc counter=69
CC(C)N1C/C(=C/c2ccsc2)C(=O)/C(=C/c2ccsc2)C1	95.1	-	-	91.7	-	91.2	-
O=C(Cn1ncc(Cl)c(Cl)c1=O)c1ccc2c(c1)OCCO2	45	-	-	100	-	48	82	FLuc counter=52

Screening results: PubChem, Sanford-Burnham Center for Chemical Genomics
